Reference: PMC3057608 (Cancer research, 2011)
Read-outs that look alike come from different tables or passages of the source.

How the values were obtained:
HCC1937 cells [1] = assay: Clonogenic assay, BRCA1-null cells; assay type: cell-based
CAPAN1 cells [2] = assay: Neutral comet assay, BRCA2-null cells; assay type: cell-based
HCC1937 cells [3] = assay: Neutral comet assay, BRCA1-null cells; assay type: cell-based
CAPAN1 cells [4] = assay: Clonogenic assay, BRCA2-null cells; assay type: cell-based
DNA-PKcs [5] = target: T1, DNA-PKcs (Homo sapiens, UniProt P78527); assay: ELISA of GNFRYLAPP/DNA-PKcs interaction; assay type: binding; conditions: pure DNA-PK, 1 μM ATP, sonicated DNA, 37°C 1 h, fluorescence read-out (Fig. 4B)
Method in brief: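 Bait wells: streptavidin plates coated with 100 ng biotinylated linearized pSP72 or 10 ng biotinylated test peptide (or biotinylated scrambled control), or adsorption plates coated with 250 units pure DNA-PK. After blocking, prey is added for 1 h at 37°C with 1 μM ATP, sonicated DNA (50 ng/μL) and protease/phosphatase inhibitors. Non-biotinylated test or scrambled peptide serves as competitor. DNA-PKcs is read with fluorophore-conjugated antibodies and peptide with FITC-streptavidin (1:500) on a fluorescence plate reader.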

DNA-PKcs [6] = target: T1, DNA-PKcs; assay: Protease protection assay; assay type: biochemical; conditions: 10 μM, trypsin 0.01% 8 min 37°C, immunoblot (Fig. 4H)
DNA-PKcs [7] = target: T1, DNA-PKcs; assay: DNA-PKcs kinase assay; assay type: biochemical; conditions: for DNA-PKcs inhibition by truncated/mutant/phosphorylated peptide derivatives: alanine scanning and mutant peptides, DNA-PKcs kinase activity (Fig. 6A)
M059J cells = assay: Nuclear focus formation after irradiation, DNA-PK -/- cells; assay type: cell-based; conditions: 10 μM, 1 h after 3 Gy, FITC-streptavidin (Fig. 5A left)
Method in brief: (§1)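 Peptides at 10 μM are added to growth medium 72 h before irradiation or mock-irradiation (137Cs, 333 cGy per minute). Cells are grown on coverslips and fixed 3 min in ice-cold acetone:methanol 1:1 at set times after irradiation. They are blocked 1 h at room temperature in 5% goat serum, with primary reagents in 1% BSA overnight at 4°C and secondary reagents 1 h at room temperature. Foci are imaged by inverted fluorescence microscopy.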

KS1767 cells = assay: Nuclear focus formation after irradiation, DNA-PKcs +/+ cells; assay type: cell-based, human; conditions: 10 μM
Method in brief: as §1

[8] = tested on: Phosphorylated DNA-PKcs (T2609) in KS1767 cells; assay: DNA-PKcs autophosphorylation; assay type: cell-based, human; conditions: KS1767, 10 μM, 30 minutes after 3 Gy (Fig. 5B)
Method in brief: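 Peptides, penetratin-fused test or scrambled control at 10 μM, are added to standard growth medium of KS1767 Kaposi sarcoma cells 72 h before irradiation or mock-irradiation. Irradiation uses a 137Cs source at 333 cGy per minute.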

Compound: COc1cc(C=O)c([N+](=O)[O-])cc1OC [DMNB, reference compound]
- radiosensitivity by clonogenic assay (HCC1937 cells [1]): increased radiosensitivity
- residual double-strand breaks by neutral comet assay (CAPAN1 cells [2]): increased residual double-strand breaks
- residual double-strand breaks by neutral comet assay (HCC1937 cells [3]): increased residual double-strand breaks
- radiosensitivity by clonogenic assay (CAPAN1 cells [4]): increased radiosensitivity

Compound: GNFRYLAPP
- interaction with DNA-PKcs by ELISA (DNA-PKcs [5]): sufficient for attracting
- effect on DNA-induced protection of DNA-PKcs from trypsin digestion (DNA-PKcs [6]): prevented the protection from trypsin digestion
- phosphorylation of the peptide itself by DNA-PKcs (DNA-PKcs [7]; Fig. 4C): not phosphorylated
- mode of DNA-PKcs inhibition (DNA-PKcs [7]; conclusion from binding, kinase and protease protection data): non-competitive inhibitor
- effect on DNA-PKcs phosphorylation of its p53-derived consensus substrate (DNA-PKcs [7]; pure DNA-PK, increasing molar ratios of peptide to substrate (Fig. 4C)): progressively inhibited

Compound: GNFRYLAPP-pen
- nuclear focus formation of biotinylated peptide (M059J cells): did not form foci
- radiosensitivity by clonogenic assay (HCC1937 cells [1]; HCC1937 (BRCA1-null), 10 μM, 72 h pre-incubation (Fig. 5D-E)): increased radiosensitivity
- residual double-strand breaks by neutral comet assay (CAPAN1 cells [2]; CAPAN1 (BRCA2-null), 10 μM, 72 h pre-incubation, 3 and 6 hours after 6 Gy (Fig. 5C)): increased residual double-strand breaks
- nuclear focus formation of biotinylated peptide (KS1767 cells; KS1767 (DNA-PKcs +/+), 1 h after 3 Gy, FITC-streptavidin (Fig. 5A left)): formed foci
- resolution of peptide foci over time after irradiation (KS1767 cells; KS1767, 3 Gy, majority of cells retaining foci as late as 12 hours (Fig. 5A right)): slow resolution
- phosphorylated DNA-PKcs (T2609) signal after irradiation [8]: no signal was detected
- residual double-strand breaks by neutral comet assay (HCC1937 cells [3]; HCC1937 (BRCA1-null), 10 μM, 72 h pre-incubation, 3 and 6 hours after 6 Gy (Fig. 5C)): increased residual double-strand breaks
- radiosensitivity by clonogenic assay (CAPAN1 cells [4]; CAPAN1 (BRCA2-null), 10 μM, 72 h pre-incubation (Fig. 5D-E)): increased radiosensitivity

Compound: GSFRYL
- DNA-PKcs inhibition by truncated/mutant/phosphorylated peptide derivatives (DNA-PKcs [7]): abolished

Compound: GpSFRYL
- DNA-PKcs inhibition by truncated/mutant/phosphorylated peptide derivatives (DNA-PKcs [7]): reestablished DNA-PKcs inhibition

Compound: RYPAGLPFL [scrambled peptide, reference compound]
- interaction with DNA-PKcs by ELISA (DNA-PKcs [5]): no detectable interaction
